Measured values reported in paper PMC5397363 (Molecular microbiology, 2017).
Values joined by “and” are separate entries in the source; they are usually repeats but may differ in a detail not shown here. Identical values can stand only once. * marks the point of attachment. CH2Cl = ClC*

Key:
Prp [1] = biological target: T1, Prp (Staphylococcus aureus, UniProt Q2FXS9); assay: Fluorogenic peptide cleavage assay, Michaelis-Menten kinetics of wild-type Prp; type: biochemical; settings: pH 7.0
Prp [2] = biological target: T1, Prp; assay: Reaction of Prp with Ellman's reagent under non-denaturing conditions
Prp [3] = biological target: T1, Prp; assay: Inhibition of Prp by chloromethylketone-containing substrate peptide; type: biochemical
Summary of the method: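 Recombinant S. aureus Prp was purified on Ni-NTA, with the His6-SUMO tag removed by Ulp1. It was tested in a fluorogenic peptide cleavage assay in 50 mM sodium phosphate pH 7.0 with 1.5 mM DTT, 2.35 mM EDTA and 2.53% DMSO (final). Fluorescence (ex 325/em 414 nm) was read every 8 s for 10 min at ambient temperature. Percent inhibition was taken from initial velocities relative to a no-inhibitor control.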

T1 sequence (Q2FXS9 whole entry): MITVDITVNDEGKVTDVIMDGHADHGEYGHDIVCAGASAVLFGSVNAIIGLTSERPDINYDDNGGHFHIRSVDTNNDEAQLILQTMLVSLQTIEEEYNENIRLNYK

## 2-aminobenzoic acid-KLNLQFFASKK-dinitrophenol [fluorogenic substrate]
Prp [1]; ET constrained to 42.765 nM active sites (2 per dimer)
  turnover number (kcat): 0.0458 ± 0.0014 s⁻¹ and 0.05 ± 0.00 s⁻¹
Prp [1]
  specificity constant (kcat/Km): 251100 ± 39300 M⁻¹ s⁻¹ and 250000 ± 40000 M⁻¹ s⁻¹

## O=C(O)c1cc(SSc2ccc([N+](=O)[O-])c(C(=O)O)c2)ccc1[N+](=O)[O-] [Ellman’s reagent, 5,5′-dithiobis(2-nitrobenzoic acid)]
Prp [2]
  reaction with Prp (qualitative): readily reacts

## Ac-KLNLQFF-CH2Cl
Prp [3]
  inhibition of Prp (qualitative): inhibited
